From ChEMBL document CHEMBL1649503, “Alkoxyalkyl esters of 9-(s)-(3-hydroxy-2-phosphonomethoxypropyl) adenine are potent and selective inhibitors of hepatitis B virus (HBV) replication in vitro and in HBV transgenic mice in vivo” (Antimicrob Agents Chemother, 2009)

How the values were obtained:
Hepatitis B virus [1] = experiment: Antiviral activity against HBV infected in human HepG2(2.2.15) cells assessed as decrease in extracellular viral DNA level after 24 hrs by blot hybridization assay; assay type: functional, organism-based; details: HepG2 2.2.15, 24 h
Method in brief: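 Confluent 2.2.15 cells in RPMI 1640 with 2% FBS got nine consecutive daily doses, with medium replaced daily with drug-containing medium. Six wells per concentration over two replicate plates. Cells were pelleted from the medium, which was kept at 4°C and not frozen. Extracellular HBV DNA was quantified by blot hybridization 24 h after the last dose.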

[2] = Cytotoxicity against human HepG2(2.2.15) cells after 24 hrs by neutral red assay; assay type: cell-based
Method in brief: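 2.2.15 cells, RPMI 1640 with 2% FBS, dosed daily for nine consecutive days. Viability was read by neutral red uptake, absorbance of internalized dye at 510, 24 h after the last treatment, three cultures per concentration.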

HepG2 [3] = experiment: Drug metabolism in human HepG2 cells assessed as unidentified metabolite uptake at 10 uM after 24 hrs; assay type: ADME, cell-based; details: hepg2, 24 h
Method in brief: (§1)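 Nearly confluent HepG2 flasks got 14C-labeled drug (final 10 µM, 50 mCi/mmol) for 24 h. Cells were washed with cold PBS, lysed in water by two freeze-thaw cycles and sonication, then extracted with cold TCA (8% final) and centrifuged at 4°C. Supernatant was counted and analyzed by SAX ion-exchange HPLC, with metabolites assigned by retention versus reference standards.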

HepG2 [4] = experiment: Drug metabolism in human HepG2 cells assessed as unidentified metabolite uptake at 10 uM after 48 hrs; assay type: ADME, cell-based; details: hepg2, 48 h
HepG2 [5] = experiment: Drug metabolism in human HepG2 cells assessed as HPMPAp uptake at 10 uM after 24 hrs; assay type: ADME, cell-based; details: hepg2, 24 h; method in brief: as §1
[6] = Tmax in Swiss-Webster mouse spleen at 10 mg/kg, po after 24 hrs; assay type: ADME, organism-based; set-up: dose 10 mg/kg, route oral
Method in brief: (§2)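 Female Swiss-Webster mice (about 25 g) got one 10 mg/kg dose of the 8-14C-labeled ester (50 mCi/mmol) in 0.7% saline, by oral gavage or intraperitoneal injection. Blood was taken at 1, 3, 6, 12 and 24 h. Liver, spleen, kidney, lung, heart and brain were excised, washed and weighed. Drug plus metabolites were measured by liquid scintillation as µM plasma equivalents or nmol/g tissue. Each time point is the mean of three replicates.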

[7] = Cmax in Swiss-Webster mouse plasma assessed per gram of tissue at 10 mg/kg, po after 24 hrs; assay type: ADME, organism-based; set-up: dose 10 mg/kg, route oral
Method in brief: (§3)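 Female Swiss-Webster mice (about 25 g) each got a single 10 mg/kg dose of the 14C-labeled (8-14C) ester (50 mCi/mmol) in 0.7% saline, by oral gavage or ip injection. Blood was taken at 1, 3, 6, 12 and 24 h, and liver, spleen, kidney, lung, heart and brain were excised, washed and weighed. Radioactivity was measured by scintillation counting as µM plasma equivalents or nmol/g tissue, mean of three per time point.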

Spleen [8] = experiment: Cmax in Swiss-Webster mouse spleen assessed per gram of tissue at 10 mg/kg, po after 24 hrs; assay type: ADME, organism-based; set-up: dose 10 mg/kg, route oral; details: in vivo; method in brief: as §3
Brain [9] = experiment: Cmax in Swiss-Webster mouse brain assessed per gram of tissue at 10 mg/kg, po after 24 hrs; assay type: ADME, organism-based; set-up: dose 10 mg/kg, route oral; details: in vivo; method in brief: as §3
Spleen [10] = experiment: AUC in Swiss-Webster mouse spleen assessed per gram of tissue at 10 mg/kg, po after 24 hrs; assay type: ADME, organism-based; set-up: time < 24 hr, dose 10 mg/kg, route oral; details: in vivo; method in brief: as §3
[11] = Tmax in Swiss-Webster mouse liver at 10 mg/kg, ip after 24 hrs; assay type: ADME, organism-based; set-up: dose 10 mg/kg, route intraperitoneal; method in brief: as §3
[12] = Tmax in Swiss-Webster mouse kidney at 10 mg/kg, ip after 24 hrs; assay type: ADME, organism-based; set-up: dose 10 mg/kg, route intraperitoneal; method in brief: as §3
[13] = Tmax in Swiss-Webster mouse lung at 10 mg/kg, ip after 24 hrs; assay type: ADME, organism-based; set-up: dose 10 mg/kg, route intraperitoneal; method in brief: as §2
Liver [14] = experiment: Cmax in Swiss-Webster mouse liver assessed per gram of tissue at 10 mg/kg, ip after 24 hrs; assay type: ADME, organism-based; set-up: dose 10 mg/kg, route intraperitoneal; details: in vivo; method in brief: as §3
Lung [15] = experiment: Cmax in Swiss-Webster mouse lung assessed per gram of tissue at 10 mg/kg, ip after 24 hrs; assay type: ADME, organism-based; set-up: dose 10 mg/kg, route intraperitoneal; details: in vivo; method in brief: as §3
Spleen [16] = experiment: Cmax in Swiss-Webster mouse spleen assessed per gram of tissue at 10 mg/kg, ip after 24 hrs; assay type: ADME, organism-based; set-up: dose 10 mg/kg, route intraperitoneal; details: in vivo; method in brief: as §3
Heart = experiment: Cmax in Swiss-Webster mouse heart assessed per gram of tissue at 10 mg/kg, ip after 24 hrs; assay type: ADME, organism-based; set-up: dose 10 mg/kg, route intraperitoneal; details: in vivo; method in brief: as §3
Brain [17] = experiment: Cmax in Swiss-Webster mouse brain assessed per gram of tissue at 10 mg/kg, ip after 24 hrs; assay type: ADME, organism-based; set-up: dose 10 mg/kg, route intraperitoneal; details: in vivo; method in brief: as §3
Liver [18] = experiment: AUC in Swiss-Webster mouse liver assessed per gram of tissue at 10 mg/kg, ip after 24 hrs; assay type: ADME, organism-based; set-up: time < 24 hr, dose 10 mg/kg, route intraperitoneal; details: in vivo; method in brief: as §3
Lung [19] = experiment: AUC in Swiss-Webster mouse lung assessed per gram of tissue at 10 mg/kg, ip after 24 hrs; assay type: ADME, organism-based; set-up: time < 24 hr, dose 10 mg/kg, route intraperitoneal; details: in vivo; method in brief: as §3
Brain [20] = experiment: AUC in Swiss-Webster mouse brain assessed per gram of tissue at 10 mg/kg, ip after 24 hrs; assay type: ADME, organism-based; set-up: time < 24 hr, dose 10 mg/kg, route intraperitoneal; details: in vivo; method in brief: as §3
Mus musculus [21] = experiment: Toxicity in transgenic mouse at 10 mg/kg, po assessed as mortality after 7 days; assay type: organism-based; set-up: dose 10 mg/kg, route oral; details: in vivo, 168 h
Mus musculus [22] = experiment: Toxicity in transgenic mouse at 10 mg/kg, po assessed as morbidity after 7 days; assay type: organism-based; set-up: dose 10 mg/kg, route oral; details: in vivo, 168 h
Mus musculus [23] = experiment: Toxicity in transgenic mouse at 30 to 100 mg/kg, po assessed as mortality after 7 days; assay type: organism-based; set-up: dose 30-100 mg/kg, route oral; details: in vivo, 168 h
Hepatitis B virus [24] = experiment: Antiviral activity against HBV infected in transgenic mouse assessed as decrease in liver viral DNA level at 4 mg/kg, po administered daily for 14 days measured post last dose; assay type: functional
Method in brief: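 Homozygous male and female HBV transgenic mice (founder 1.3.32; 22.2 ± 2.8 g) received drug in distilled water by oral gavage, 0.1 ml/10 g, at 7 µmol/kg (4 mg/kg) daily for 14 days. About 0.1 g liver was lysed at necropsy, and DNA was extracted with phenol-chloroform. HBV DNA was measured by qPCR normalized to GAPDH, using duplicate CTs against a dilution standard curve, in relative units/µg cell DNA.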

Hepatitis B virus [25] = experiment: Antiviral activity against wild type HBV infected in human HuH7 cells assessed as decrease in viral transient transfection after 5 days; details: Huh-7, 5 days
Hepatitis B virus [26] = experiment: Antiviral activity against HBV harboring RNA polymerase M204I mutant gene infected in human HuH7 cells assessed as decrease in viral transient transfection after 5 days; details: Huh-7, 5 days
Hepatitis B virus [27] = experiment: Antiviral activity against HBV harboring RNA polymerase L180M/M204V mutant gene infected in human HuH7 cells assessed as decrease in viral transient transfection after 5 days; details: Huh-7, 5 days

Structure (SMILES): CCCCCCCCCCCCCCCCOCCCOP(=O)(O)CO[C@H](CO)Cn1cnc2c(N)ncnc21
- EC50 (Hepatitis B virus [1]): 188 nM
- EC90 (Hepatitis B virus [1]): 616 nM
- CC50 at 24 h [2]: > 300000 nM
- Drug uptake (HepG2 [3]): 596 pmol
- Drug uptake (HepG2 [4]): 402 pmol
- Drug uptake (HepG2 [5]): 255 pmol
- Tmax [6]: 3 h
- Cmax [7]: 1110 nM
- Cmax (Spleen [8]): 0.22 nmol/g
- Cmax (Brain [9]): 0.07 nmol/g
- AUC (Spleen [10]): 3.9 nmol·h/g
- Tmax [11]: 1 h
- Tmax [12]: 1 h
- Tmax [13]: 1 h
- Cmax (Liver [14]): 131.5 nmol/g
- Cmax (Lung [15]): 2.84 nmol/g
- Cmax (Spleen [16]): 1.58 nmol/g
- Cmax (Heart): 0.57 nmol/g
- Cmax (Brain [17]): 0.16 nmol/g
- AUC (Liver [18]): 545.1 nmol·h/g
- AUC (Lung [19]): 21.5 nmol·h/g
- AUC (Brain [20]): 0.98 nmol·h/g
- Activity (Mus musculus [21]): Non-toxic
- Activity (Mus musculus [22]): Non-toxic
- Activity (Mus musculus [23]): Toxic
- ED50 (Hepatitis B virus [24]; Hepatitis B virus, Liver, 336 h): 0.096 µmol/kg
- ED90 (Hepatitis B virus [24]; dose 4 mg/kg): 2.97 µmol/kg
- EC50 (Hepatitis B virus [25]): 800 nM
- EC90 (Hepatitis B virus [25]): 3000 nM
- EC50 (Hepatitis B virus [26]): 1200 nM
- EC90 (Hepatitis B virus [26]): 4000 nM
- EC50 (Hepatitis B virus [27]): 700 nM
- EC90 (Hepatitis B virus [27]): 2800 nM
